Assay results taken from ChEMBL document CHEMBL3120102, “Structure-based design, synthesis and biological evaluation of novel anthra[1,2-d]imidazole-6,11-dione homologues as potential antitumor agents” (2013).

How the values were obtained:
T47D = experiment: Cytotoxicity against human T47D cells assessed as cell growth at 10 uM after 48 hrs by SRB assay; assay type: functional; conditions: read-out: Activity
Summary of the method: (§1)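 First stage of the NCI 60 human tumour cell line screen, with each compound tested at a single dose of 10. Cellular protein measured by sulforhodamine B colorimetry after 48 h drug exposure. Growth is calculated against a time-zero cell control and against plates not exposed to drug.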

BT-549 = experiment: Cytotoxicity against human BT549 cells assessed as cell growth at 10 uM after 48 hrs by SRB assay; assay type: functional; conditions: BT-549, 48 h, read-out: Activity
Summary of the method: (§2)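 NCI 60-cell-line screen, first stage: compound at a single dose of […] (unit as printed) for 48 h. Cellular protein was measured by sulforhodamine B colorimetry. Growth was determined using a time-zero cell control and plates not exposed to drug.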

DU-145 = experiment: Cytotoxicity against human DU145 cells assessed as cell growth at 10 uM after 48 hrs by SRB assay; assay type: functional; conditions: DU-145, 48 h, read-out: Activity; summary of the method: as §2
RXF 393 = experiment: Cytotoxicity against human RXF393 cells assessed as cell growth at 10 uM after 48 hrs by SRB assay; assay type: functional; conditions: RXF 393, 48 h, read-out: Activity
Summary of the method: (§3)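 First stage of the NCI 60 human tumour cell line screen: a single dose is tested against every line. Cell growth is read as cellular protein by sulforhodamine B colorimetry after 48 h of drug exposure, with reference to a time-zero control and to untreated plates.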

A498 = experiment: Cytotoxicity against human A498 cells assessed as cell growth at 10 uM after 48 hrs by SRB assay; assay type: functional; conditions: A498, 48 h, read-out: Activity
OVCAR-8 = experiment: Cytotoxicity against human OVCAR8 cells assessed as cell growth at 10 uM after 48 hrs by SRB assay; assay type: functional; conditions: OVCAR-8, 48 h, read-out: Activity; summary of the method: as §3
[1] = Cytotoxicity against human OVCAR4 cells assessed as cell growth at 10 uM after 48 hrs by SRB assay; assay type: functional; conditions: OVCAR-4, 48 h, read-out: Activity; summary of the method: as §3
IGROV-1 = experiment: Cytotoxicity against human IGROV1 cells assessed as cell growth at 10 uM after 48 hrs by SRB assay; assay type: functional; conditions: IGROV-1, 48 h, read-out: Activity
UACC-62 = experiment: Cytotoxicity against human UACC62 cells assessed as cell growth at 10 uM after 48 hrs by SRB assay; assay type: functional; conditions: UACC-62, 48 h, read-out: Activity; summary of the method: as §1
SK-MEL-28 = experiment: Cytotoxicity against human SK-MEL-28 cells assessed as cell growth at 10 uM after 48 hrs by SRB assay; assay type: functional; conditions: SK-MEL-28, 48 h, read-out: Activity; summary of the method: as §3
Malme-3M = experiment: Cytotoxicity against human MALME-3M cells assessed as cell growth at 10 uM after 48 hrs by SRB assay; assay type: functional; conditions: read-out: Activity
M14 = experiment: Cytotoxicity against human M14 cells assessed as cell growth at 10 uM after 48 hrs by SRB assay; assay type: functional; conditions: M14, 48 h, read-out: Activity; summary of the method: as §2
SNB-75 = experiment: Cytotoxicity against human SNB75 cells assessed as cell growth at 10 uM after 48 hrs by SRB assay; assay type: functional; conditions: SNB-75, 48 h, read-out: Activity; summary of the method: as §1
KM12 = experiment: Cytotoxicity against human KM12 cells assessed as cell growth at 10 uM after 48 hrs by SRB assay; assay type: functional; conditions: KM12, 48 h, read-out: Activity
HCT-15 = experiment: Cytotoxicity against human HCT15 cells assessed as cell growth at 10 uM after 48 hrs by SRB assay; assay type: functional; conditions: HCT-15, 48 h, read-out: Activity
HCT-116 = experiment: Cytotoxicity against human HCT116 cells assessed as cell growth at 10 uM after 48 hrs by SRB assay; assay type: functional; conditions: HCT-116, 48 h, read-out: Activity
NCI-H322M = experiment: Cytotoxicity against human NCI-H322M cells assessed as cell growth at 10 uM after 48 hrs by SRB assay; assay type: functional; conditions: read-out: Activity; summary of the method: as §3
NCI-H226 = experiment: Cytotoxicity against human NCI-H226 cells assessed as cell growth at 10 uM after 48 hrs by SRB assay; assay type: functional; conditions: NCI-H226, 48 h, read-out: Activity; summary of the method: as §3
HOP-92 = experiment: Cytotoxicity against human HOP92 cells assessed as cell growth at 10 uM after 48 hrs by SRB assay; assay type: functional; conditions: HOP-92, 48 h, read-out: Activity; summary of the method: as §2
HOP-62 = experiment: Cytotoxicity against human HOP62 cells assessed as cell growth at 10 uM after 48 hrs by SRB assay; assay type: functional; conditions: HOP-62, 48 h, read-out: Activity; summary of the method: as §2
A549 = experiment: Cytotoxicity against human A549 cells assessed as cell growth at 10 uM after 48 hrs by SRB assay; assay type: functional; conditions: A549, 48 h, read-out: Activity
SR = experiment: Cytotoxicity against human SR cells assessed as cell growth at 10 uM after 48 hrs by SRB assay; assay type: functional; conditions: read-out: Activity; summary of the method: as §1
RPMI-8226 = experiment: Cytotoxicity against human RPMI8226 cells assessed as cell growth at 10 uM after 48 hrs by SRB assay; assay type: functional; conditions: RPMI-8226, 48 h, read-out: Activity; summary of the method: as §3
MOLT-4 = experiment: Cytotoxicity against human MOLT4 cells assessed as cell growth at 10 uM after 48 hrs by SRB assay; assay type: functional; conditions: MOLT-4, 48 h, read-out: Activity; summary of the method: as §3
HL-60(TB) = experiment: Cytotoxicity against human HL-60(TB) cells assessed as cell growth at 10 uM after 48 hrs by SRB assay; assay type: functional; conditions: HL-60, 48 h, read-out: Activity
Summary of the method: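 NCI 60-cell panel first-stage screen at a single dose in the HL-60(TB) leukemia line. Cellular protein was measured by sulforhodamine B colorimetry after 48 h of drug exposure. Growth was referenced to a time-zero cell control and to plates not exposed to drug.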

[2] = target: Telomerase reverse transcriptase (Homo sapiens) (UniProt O14746); experiment: Inhibition of human tert transcriptional activity assessed as SEAP activity at 1 uM after 24 hrs by SEAP reporter assay; set-up: scale not given: the % may be the effect or the level left
Sequence of Telomerase reverse transcriptase (Homo sapiens) (O14746 whole entry): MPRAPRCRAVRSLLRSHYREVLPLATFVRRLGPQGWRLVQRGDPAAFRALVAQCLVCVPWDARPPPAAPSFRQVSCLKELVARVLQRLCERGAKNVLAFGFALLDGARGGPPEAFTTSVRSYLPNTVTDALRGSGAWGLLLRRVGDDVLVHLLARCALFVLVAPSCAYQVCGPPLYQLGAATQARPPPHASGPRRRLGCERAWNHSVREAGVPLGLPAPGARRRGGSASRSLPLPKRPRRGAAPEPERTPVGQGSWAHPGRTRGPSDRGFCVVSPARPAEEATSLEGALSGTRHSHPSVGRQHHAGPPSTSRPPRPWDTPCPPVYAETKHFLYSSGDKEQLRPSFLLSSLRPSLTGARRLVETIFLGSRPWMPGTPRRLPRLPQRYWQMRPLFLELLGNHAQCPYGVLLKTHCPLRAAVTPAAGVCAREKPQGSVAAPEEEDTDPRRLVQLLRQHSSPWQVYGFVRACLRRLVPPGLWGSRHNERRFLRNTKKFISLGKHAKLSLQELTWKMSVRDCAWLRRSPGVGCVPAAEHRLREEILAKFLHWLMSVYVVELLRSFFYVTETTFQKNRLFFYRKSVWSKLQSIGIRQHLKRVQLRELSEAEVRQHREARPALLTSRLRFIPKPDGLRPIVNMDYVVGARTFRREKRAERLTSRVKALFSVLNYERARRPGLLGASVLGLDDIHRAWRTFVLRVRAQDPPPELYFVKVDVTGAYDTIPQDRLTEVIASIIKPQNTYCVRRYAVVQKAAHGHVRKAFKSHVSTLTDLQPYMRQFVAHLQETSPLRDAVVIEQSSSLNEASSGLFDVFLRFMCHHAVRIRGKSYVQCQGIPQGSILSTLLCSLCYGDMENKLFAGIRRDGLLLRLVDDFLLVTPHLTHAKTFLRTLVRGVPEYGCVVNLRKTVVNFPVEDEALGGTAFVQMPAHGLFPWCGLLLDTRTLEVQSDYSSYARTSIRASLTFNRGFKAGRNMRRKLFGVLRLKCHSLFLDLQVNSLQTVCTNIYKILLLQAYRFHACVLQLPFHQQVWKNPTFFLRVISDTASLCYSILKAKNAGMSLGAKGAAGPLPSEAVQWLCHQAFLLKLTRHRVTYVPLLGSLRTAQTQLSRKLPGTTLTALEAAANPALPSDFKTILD
Summary of the method: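 Reporter assay for hTERT transcriptional activity using secreted alkaline phosphatase. About 2 × 10³ cells per well were grown for 24 h at 37 °C, then given fresh medium. Buffer was added to the medium: 2 M diethanolamine, 1 mM MgCl2 and 20 mM L-homoarginine. p-Nitrophenyl phosphate was added to 12 mM final. The rate of absorbance increase was read at 405 nm.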

[3] = Cytotoxicity against human H1299 cells assessed as cell viability at 10 uM after 48 hrs by MTT assay; assay type: functional; conditions: NCI-H1299, 48 h, read-out: Activity
Summary of the method: (§4)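 About 2×10³ H1299 cells per well were grown for 24 h at 37 °C in 5% CO2. Compound was dissolved in DMSO immediately before use, diluted in complete medium and left on cells for 48 h. MTT was then added for 4 h at 37 °C, followed by SDS/DMF lysis buffer for 16 h at 37 °C. Absorbance was read at 550 nm.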

[4] = Cytotoxicity against human H1299 cells assessed as cell viability at 1 uM after 48 hrs by MTT assay; assay type: functional; conditions: NCI-H1299, 48 h, read-out: Activity; summary of the method: as §4

| SMILES | growth at 10 µM (T47D) [%] | growth at 10 µM (BT-549) [%] | growth at 10 µM (DU-145) [%] | growth at 10 µM (RXF 393) [%] | growth at 10 µM (A498) [%] | growth at 10 µM (OVCAR-8) [%] | growth at 10 µM [1] [%] | growth at 10 µM (IGROV-1) [%] | growth at 10 µM (UACC-62) [%] | growth at 10 µM (SK-MEL-28) [%] | growth at 10 µM (Malme-3M) [%] | growth at 10 µM (M14) [%] | growth at 10 µM (SNB-75) [%] | growth at 10 µM (KM12) [%] | growth at 10 µM (HCT-15) [%] | growth at 10 µM (HCT-116) [%] | growth at 10 µM (NCI-H322M) [%] | growth at 10 µM (NCI-H226) [%] | growth at 10 µM (HOP-92) [%] | growth at 10 µM (HOP-62) [%] | other results |
| --- | --- | --- | --- | --- | --- | --- | --- | --- | --- | --- | --- | --- | --- | --- | --- | --- | --- | --- | --- | --- | --- |
| O=C1c2ccccc2C(=O)c2c1ccc1nc3n(c21)CCS3 | 73.1 | 87.9 | 68.8 | 46.5 | 73.7 | 75.4 | 89.3 | 62.3 | 73.1 | 109 | 87.6 | 78.5 | 95.6 | 84.9 | 57.1 | 68.4 | 72.1 | 80.5 | 88.7 | 85.3 | growth at 10 µM (A549): 81.2%; growth at 10 µM (SR): 60.6%; growth at 10 µM (RPMI-8226): 71.7%; growth at 10 µM (MOLT-4): 58.4%; growth at 10 µM (HL-60(TB)): 78.8%; Activity [2]: 107%; viability at 10 µM [3]: 128%; viability at 1 µM [4]: 115% |
| CCSc1nc2ccc3c(c2[nH]1)C(=O)c1ccccc1C3=O | 30.8 | 55.8 | 64.5 | 99.9 | 75.5 | 96.8 | 55 | 73.4 | 47.6 | 97.7 | 63.3 | 67.1 | 73.3 | 68.3 | 32.3 | 68.8 | 33.4 | 62.1 | 75.3 | 95.6 | growth at 10 µM (A549): 101%; growth at 10 µM (SR): 129%; growth at 10 µM (RPMI-8226): 28.5%; growth at 10 µM (MOLT-4): 101%; growth at 10 µM (HL-60(TB)): 62.6%; Activity [2]: 100%; viability at 10 µM [3]: 127%; viability at 1 µM [4]: 109% |
| O=C1c2ccccc2C(=O)c2c1ccc1nc(SCCN3CCCC3)[nH]c21 | 83.1 | 78.6 | 17.9 | 22.3 | 71.4 | 49.4 | 57.2 | 23.2 | 81 | 100 | 112 | 70.9 | 81.8 | 19.6 | 40.4 | 38.8 | 73.2 | 88.1 | 35.2 | 73.7 | growth at 10 µM (A549): 35.5%; growth at 10 µM (SR): 20.2%; growth at 10 µM (RPMI-8226): -60.2%; growth at 10 µM (MOLT-4): 30.9%; growth at 10 µM (HL-60(TB)): 37.4%; Activity [2]: 102%; viability at 10 µM [3]: 89%; viability at 1 µM [4]: 90% |
| CN(C)CCCSc1nc2ccc3c(c2[nH]1)C(=O)c1ccccc1C3=O | 45.8 | 75.8 | 36.4 | 38.4 | 76.2 | 61.9 | 29.7 | 30.9 | 75.4 | 102 | 88.2 | 77.3 | 50.5 | 20.4 | 36.3 | 27.6 | 70.8 | 74.1 | 16 | 52 | growth at 10 µM (A549): 51.6%; growth at 10 µM (SR): 3.09%; growth at 10 µM (RPMI-8226): -13.7%; growth at 10 µM (MOLT-4): -2.9%; growth at 10 µM (HL-60(TB)): 12.7%; Activity [2]: 100%; viability at 10 µM [3]: 79%; viability at 1 µM [4]: 108% |
| CCCSc1nc2ccc3c(c2[nH]1)C(=O)c1ccccc1C3=O | 53.7 | 76 | 69.3 | 20.1 | 57.3 | 44.7 | 42.2 | 53.7 | 51.1 | 92.6 | 88.2 | 90 | -9.55 | 55.2 | 67.7 | 47.7 | 76 | 50.2 | 17.2 | 59.1 | growth at 10 µM (A549): 59.1%; growth at 10 µM (SR): 71%; growth at 10 µM (RPMI-8226): 71.8%; growth at 10 µM (MOLT-4): 68.1%; growth at 10 µM (HL-60(TB)): 74.2%; Activity [2]: 103%; viability at 10 µM [3]: 78%; viability at 1 µM [4]: 91% |
| O=C1c2ccccc2C(=O)c2c1ccc1[nH]c(=S)[nH]c21 | 81.9 | 114 | 99.3 | 142 | 94.3 | 140 | 91.6 | 138 | 84.2 | 118 | 87.5 | 101 | 101 | 102 | 83.8 | 96.3 | 96.3 | 83.7 | 65.5 | 96.7 | growth at 10 µM (A549): 118%; growth at 10 µM (SR): 125%; growth at 10 µM (RPMI-8226): 101%; growth at 10 µM (MOLT-4): 109%; growth at 10 µM (HL-60(TB)): 97.6%; Activity [2]: 97%; viability at 10 µM [3]: 99%; viability at 1 µM [4]: 101% |
